Source: PubChem BioAssay (several laboratories)
MrgX1 allo act – human MrgX1 positive allosteric modulation, primary screen | MrgX1-HEK293, Fluo-4 calcium flux, FDSS; hits give high values | B-score at 10 µM | Q96LB2 | AID 588675 | 310,000 tested, 0.63% active;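 active means plate-corrected calcium response at least 3 library SD above typical, normal starting fluorescence, not activating the receptor alone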;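 further: compound read alongside a low EC10 to EC30 dose of BAM8-22 agonist; peak minus trough fluorescence over baseline measured at the second addition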
RGS4 block – human RGS4 inhibition; 310,000 tested, 0.45% active; P49798; HEK293 M3R/RGS4 inducible, Fluo-4 calcium flux; hits give high values; triggered by carbachol at its EC20; B-score at 10 µM;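 active means B-score, a plate-corrected calcium signal, over three deviations above library mean, with baseline fluorescence within five deviations of library mean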;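 further: RGS4 expression induced by doxycycline in cells with stable M3 receptor; B-score is computed from the integrated fluorescence ratio over baseline after carbachol; higher B-score means a larger calcium signal and so more RGS4 inhibition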
Target sequence (P49798 whole entry, looked up): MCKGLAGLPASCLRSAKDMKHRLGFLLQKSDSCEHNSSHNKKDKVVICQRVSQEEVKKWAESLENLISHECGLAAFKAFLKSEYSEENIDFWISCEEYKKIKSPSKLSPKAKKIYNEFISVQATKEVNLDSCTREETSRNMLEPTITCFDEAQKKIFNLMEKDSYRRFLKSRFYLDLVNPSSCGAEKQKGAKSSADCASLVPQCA
RGS4 pot – RGS4 potentiation or activation. 310,000 tested, 0.92% active. B-score at 10 µM. HEK293 M3R/inducible RGS4, carbachol calcium flux Fluo4; hits give low values;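 active means B-score of the integrated calcium signal more than 4 SD below the library mean, with starting fluorescence not abnormally high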;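 further: negative B-score means reduced calcium response which marks RGS4 activation or potentiation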
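Assay system: Inducible-RGS4 HEK293 cells carrying M3 receptor | Schedule: Compound preincubation 20 min at room temperature before agonist | Signal: Kinetic calcium fluorescence imaging with Fluo4-AM dye, 2 µM | Read-out basis: B score from integrated fluorescence ratio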
MrgX1 antag – human MrgX1 receptor antagonism, primary screen. 310,000 tested, 1.3% active. MRGX1-HEK293 calcium flux, Fluo-4, BAM8-22 antagonism; hits give low values. B-score at 10 µM. Q96LB2;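 active means calcium-response B-score plate-corrected more than 3 library SD below zero, starting fluorescence within 5 deviations, no agonist response on first addition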;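 further: peak minus trough fluorescence over baseline after final BAM8-22 challenge near maximal dose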
MrgX1 agonist – human MrgX1 receptor agonism, primary screen; B-score at 10 µM; MrgX1-HEK293 cells, Fluo-4 calcium fluorescence, agonist mode; hits give high values; AID 588627; 310,000 tested, 0.44% active; Q96LB2;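 active means calcium response B-score plate-corrected fluorescence ratio at least 3 library SD, with starting fluorescence B-score inside 5 SD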
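Material: MrgX1-expressing HEK293 cells / Dosing: compound as first of three additions / Incubation: overnight seeding, then 1 h dark dye loading / Signal: Fluo-4 NW calcium fluorescence / Evaluation: B-scored fluorescence response ratio / Benchmarks: positive and negative control wells on each plate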
Cl transport mod – modulates chloride dependent transport by human KCC2 | Q9H2X9 | KCC2 cells, thallium flux FluoZin-2 fluorescence | B-score of Tl+ flux slope (higher = more flux/activation; lower = inhibition) at 10 µM | 190,000 tested, 2.2% active | AID 1456;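 active means thallium flux slope and its plate-corrected score both differing from the plate sample mean at a set confidence after two filtering rounds, in either direction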;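 further: slope of fluorescence scaled to starting intensity during 10 to 20 s after thallium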
The depositor's hits bear a star. Most compounds without a hit are left out; they make up all but 4.7% or so of the library.

Screening NC(=O)c1ccc(Oc2ncc(C(F)(F)F)cc2Cl)cc1 returned MrgX1 allo act inactive, RGS4 block inactive, RGS4 pot inactive, MrgX1 antag inactive, MrgX1 agonist inactive and Cl transport mod -1.3.
`O=C1NN(c2ccccc2)C(=O)/C1=C\c1ccccc1` gave MrgX1 allo act inactive, RGS4 block inactive, RGS4 pot inactive, MrgX1 antag inactive and MrgX1 agonist inactive.
Screening CCOc1ccc(CSC(=N)N)cc1[N+](=O)[O-] returned MrgX1 allo act inactive, RGS4 block inactive, RGS4 pot inactive, MrgX1 antag inactive, MrgX1 agonist 46* and Cl transport mod 0.095.
Screening CCn1c(=O)c(CCC(=O)N2CCN(c3ccccn3)CC2)c(C)c2c(C)nn(-c3cccc(C)c3)c21 returned MrgX1 allo act inactive, RGS4 block inactive, RGS4 pot inactive, MrgX1 antag inactive and MrgX1 agonist inactive.
For O=S(=O)(c1ccc(Br)cc1)c1nc(-c2ccccc2)oc1NCCN1CCOCC1 the results were MrgX1 allo act inactive, RGS4 block inactive, RGS4 pot inactive, MrgX1 antag inactive and MrgX1 agonist inactive.
`C/C(Cl)=C/CSc1nn2c(=O)c3ccccc3nc2s1` gave MrgX1 allo act 7.8*, RGS4 block inactive, RGS4 pot inactive, MrgX1 antag inactive, MrgX1 agonist inactive and Cl transport mod -0.26.
`COc1ccc(C(=O)NCCCOc2cccnc2)cc1OC1CCN(C(C)=O)CC1` gave MrgX1 allo act inactive, RGS4 block inactive, RGS4 pot inactive, MrgX1 antag inactive and MrgX1 agonist inactive.
`C=CCn1c(=S)[nH]c2ccc(Br)cc2c1=O` gave MrgX1 allo act inactive, RGS4 block inactive, RGS4 pot inactive, MrgX1 antag inactive, MrgX1 agonist inactive and Cl transport mod 52*.
For O=C(Cn1c(=O)[nH]c2ccsc2c1=O)NC1CCCCCC1 the results were MrgX1 allo act inactive, RGS4 block inactive, RGS4 pot inactive, MrgX1 antag inactive, MrgX1 agonist inactive and Cl transport mod -4.7*.
`O=C(NNS(=O)(=O)c1cc(Cl)c(Cl)cc1Cl)c1cccnc1` gave MrgX1 allo act inactive, RGS4 block inactive, RGS4 pot inactive, MrgX1 antag -9.2* and MrgX1 agonist inactive.
Screening Cc1ccc(-n2cc(CN3CCCN(C=O)CC3)c(-c3ccc(F)cc3)n2)cc1 returned MrgX1 allo act 11*, RGS4 block inactive, RGS4 pot inactive, MrgX1 antag inactive, MrgX1 agonist inactive and Cl transport mod 0.41.
For CCCCOc1ccc(N2CC(C(=O)NCc3ccco3)CC2=O)cc1 (configuration not stated) the results were MrgX1 allo act inactive, RGS4 block inactive, RGS4 pot inactive, MrgX1 antag inactive and MrgX1 agonist inactive.
`COc1ccc(NC(=O)CCC(=O)Nc2nnc(CC(C)C)s2)cc1Cl` gave MrgX1 allo act inactive, RGS4 block inactive, RGS4 pot inactive, MrgX1 antag inactive and MrgX1 agonist inactive.
For COc1ccccc1Nc1nnc(SCc2nnc(-c3cc(OC)c(OC)c(OC)c3)o2)s1 the results were MrgX1 allo act 7.1*, RGS4 block inactive, RGS4 pot inactive, MrgX1 antag inactive, MrgX1 agonist inactive and Cl transport mod -1.8.
N#CCc1ccc(Oc2ncccn2)cc1 was read as MrgX1 allo act inactive, RGS4 block inactive, RGS4 pot inactive, MrgX1 antag inactive and MrgX1 agonist inactive.
Screening O=C(CCCN1C(=O)c2cccc3cccc(c23)C1=O)NC1CCS(=O)(=O)C1 (configuration not stated) returned MrgX1 allo act inactive, RGS4 block inactive, RGS4 pot inactive, MrgX1 antag inactive, MrgX1 agonist inactive and Cl transport mod -0.021.
`N/C(=N\OC(=O)COc1ccc([N+](=O)[O-])cc1)c1ccncc1` gave MrgX1 allo act inactive, RGS4 block inactive, RGS4 pot inactive, MrgX1 antag inactive, MrgX1 agonist inactive and Cl transport mod 0.14.
